# NR2E3 ag-1 = activates human photoreceptor nuclear receptor NR2E3 | Q9Y5X4 | GST-NR2E3/biotin-RetCOR TR-FRET, 1536-well | inhibition of corepressor binding, % at 4.78 µM | 320,000 tested, 0.12% active;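 active means percent inhibition above the cutoff of mean plus 3 SD of all tested compounds, set per screening campaign, cut at about 20% in these data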;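 further: 0% = DMSO wells and 100% = biotin wells as full block of FRET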
# Target sequence (Q9Y5X4 whole entry, looked up): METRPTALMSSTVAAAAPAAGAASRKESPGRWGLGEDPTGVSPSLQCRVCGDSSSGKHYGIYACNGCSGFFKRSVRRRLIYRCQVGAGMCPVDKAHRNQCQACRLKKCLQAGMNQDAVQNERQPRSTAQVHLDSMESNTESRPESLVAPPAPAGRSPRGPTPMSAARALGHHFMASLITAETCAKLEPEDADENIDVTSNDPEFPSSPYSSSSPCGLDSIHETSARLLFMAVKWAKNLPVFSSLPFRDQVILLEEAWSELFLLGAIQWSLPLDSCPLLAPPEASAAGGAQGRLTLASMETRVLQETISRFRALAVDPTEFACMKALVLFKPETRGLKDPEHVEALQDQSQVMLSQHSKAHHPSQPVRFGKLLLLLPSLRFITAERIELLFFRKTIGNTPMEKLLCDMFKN
#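 Material: NR2E3–RetCOR corepressor complex / Incubation: Compound–protein incubation for 5 h at 4 °C / Dosing: compound at 4.8 µM, single dose / Detection: time-resolved FRET / Benchmarks: high control biotin, low control 0.6% DMSO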
# miR-122 sensor = miR-122 inhibition in Huh7 cells. Huh7 miR-122 Renilla luciferase sensor, 48 h; neutral wells = 0, positive control = 100. activation (reporter increase), % at 12.5 µM. AID 602342. 340,000 tested, 0.3% active;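 active means mean replicate activation score at least 90 and every replicate individually at or above 90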;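 further: higher luciferase means less miR-122 activity so hits act as miR-122 inhibitors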
# FGF22 binding = FGF22 (human) thermal shift binding; activity (Tm shift, normalised), % at 9.99 µM; recombinant FGF22 thermal shift, SYPRO orange fluorescence; percent of sucrose octasulfate shift, DMSO zero; Q9HCT0; AID 651658; 340,000 tested, 1.5% active;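 active means mean Tm shift, scaled 0 neutral to 100 positive control, at about 1.3% or above, every replicate too, limit read from the data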
# Target sequence (Q9HCT0 whole entry, looked up): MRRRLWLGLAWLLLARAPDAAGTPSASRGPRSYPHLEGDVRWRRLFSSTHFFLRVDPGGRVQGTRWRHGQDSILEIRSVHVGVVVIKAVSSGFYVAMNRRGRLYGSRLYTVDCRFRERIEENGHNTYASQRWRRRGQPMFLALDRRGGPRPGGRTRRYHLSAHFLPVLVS
# NR2E3 ag-2 = human photoreceptor-specific nuclear receptor agonism | AID 602229 | inhibition of corepressor binding, % at 3.98 µM | CHO-S Gal4-NCOR/VP16-NR2E3 two-hybrid, luciferase | 360,000 tested, 0.35% active;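 active means inhibition above the mean of all tested compounds plus 3 SD, cut at about 70% in these data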;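 further: 0% = DMSO with NR2E3 transfected cells and 100% = cells lacking NR2E3 construct; higher means lower luciferase signal from less NR2E3 corepressor binding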
# 697 NFkB inh = lowers PMA/ionomycin-induced NF-kB signal in 697 B cells; 330,000 tested, 0.33% active; inhibition, % at 4 µM; 697 B-cell NF-kB luciferase reporter, 16 h; in the data active means inhibition above about 35%
# Jurkat NFkB inh = inhibitors of the PMA/ionomycin-induced NF-kB reporter in Jurkat cells | PMA/ionomycin-induced NF-kB luciferase reporter, luminescence | inhibition, % at 4 µM | 330,000 tested, 0.53% active | AID 435003; in the data active means inhibition above about 50%
# 697 NFkB conf = inhibitors of the PMA/ionomycin-induced NF-kB reporter in 697 B cells, retest; 2,000 tested, 35% active; inhibition, % at 4 µM; AID 449746; 697 B-cell NF-kB luciferase, 16 h; shares compounds with 697 NFkB inh; in the data active means inhibition mostly above about 28%, no sharp cut-off; inactive means mostly below about 22%
# The depositor's hits bear a star; i = inactive; · = no result shown; [ ] = remark or other dose. Only some compounds are listed: those with a hit (about 2.2% of all), similar ones and a draw of the others.
SMILES,NR2E3 ag-1,miR-122 sensor,FGF22 binding,NR2E3 ag-2,697 NFkB inh,Jurkat NFkB inh,697 NFkB conf
Cc1ccc(-c2nc3ccccc3o2)cc1NC(=S)NC(=O)/C=C/c1ccco1,0,1,·,-40,-52,-38,·
CC(=O)NS(=O)(=O)c1ccc(NS(=O)(=O)c2ccc3ccccc3c2)cc1,0,-8,0,-18,1,-25,·
C[C@@H]1CN([C@@H](C)CO)C(=O)c2cc(C#CCc3ccccc3)cnc2O[C@H]1CN(C)C(=O)C1CCC1,·,-10[16.7 µM],0,·,·,·,·
Cc1cc(C(=O)N/N=C/c2sc(N3CCOCC3)nc2-c2ccccc2)c(C)o1,1,3,0,-29,40*,19,13
COc1ccc(NC(=O)c2cc(-c3ccccn3)nc3ccccc23)cc1S(=O)(=O)N(C)C,5,1,0,1,39*,18,46*
C[C@H](O)C#Cc1ccc2c(c1)O[C@@H](CN(C)Cc1ccccn1)[C@@H](C)CN([C@@H](C)CO)S2(=O)=O,·,3[16.7 µM],0,·,·,·,·
C[C@H](CO)N1C[C@H](C)[C@H](CN(C)Cc2cccc(F)c2)Oc2cc(C#Cc3ccccn3)ccc2S1(=O)=O,·,-20[16.7 µM],0,·,·,·,·
O=C(Nc1nc2ccccc2[nH]1)c1ccc(Cl)cc1,3,-3,0,-243,-320,-140,-342
O=C(/C=C/c1ccccc1)Nc1ccc2c(c1)OCCO2,-1,·,0,-235,-293,-81,-418
CC(=O)c1c(C)[nH]c(C(=O)OCCOc2ccccc2)c1C,-1,·,0,-38,-253,-141,-402
COc1ccc(NC(=O)O/N=C/c2c(C)nn(C(C)(C)C)c2C)cc1,1,-4,0,-25,-68,-100,·
Cc1ccc(NC(=O)CSc2nnc3ccccn23)c(Cl)c1,·,-1,0,-58,·,·,·
Cc1cc2c(C)c(C)c(=O)[nH]c2cc1N,3,8,·,6,36*,2,18
CN1CCN(c2ccc(NC(=O)c3ccco3)cc2Cl)CC1,0,·,0,-104,-49,-129,·
Cc1ccc(-c2nsc3c(N4CCC(C(N)=O)CC4)ncnc23)cc1,-5,6,·,5,78*,-91,53*
Cc1sc2nc(C3CC3)nc(SCC(=O)N3c4ccccc4CC3C)c2c1C (centres undefined),2,2,·,8,i,-75,i
C[C@H]1CN([C@@H](C)CO)C(=O)c2cc(-c3ccc(F)cc3)cnc2O[C@H]1CN(C)Cc1cccnc1,·,-1[16.7 µM],0,·,·,·,·
CCN(CC(=O)Nc1ccccc1C(F)(F)F)C(=O)c1cc(S(=O)(=O)N(C)C)ccc1N1CCCC1,0,·,0,-40,19,12,·
O=C(NCCS(=O)(=O)N1CCN(c2cccc(Cl)c2)CC1)c1ccco1,1,·,0,10,35*,-8,-10
c1ccc(Nc2nc(N3CCOCC3)nc(N3CCOCC3)n2)cc1,-3,-8,·,2,18,-26,·
O=C(CCCN1C(=O)/C(=C/c2ccccc2Cl)SC1=S)Nc1cccnc1,-1,-2,0,44,83*,29,61*
Cc1ccc(NC(=O)c2ccc(-c3nn(C)c(=O)c4ccccc34)cc2)cc1,4,-8,·,-8,42*,21,14
Cc1noc(C)c1NC(=O)Nc1ccc2c(c1)C(=O)N([C@@H](C)CO)C[C@H](C)[C@@H](CN(C)S(C)(=O)=O)OCCCC[C@H](C)O2,·,2[16.7 µM],0,·,·,·,·
CC(C)(C)c1ccc(/C=C2\SC(=O)N(CCNC(=O)c3cccc(S(=O)(=O)N4CCOCC4)c3)C2=O)cc1,1,0,·,-31,-408,-85,-258
Cn1cnc(CCNC(=O)C[C@H]2CC[C@@H]3[C@H](COC[C@@H](O)CN3C(=O)C3CCCC3)O2)c1,·,1[16.7 µM],0,·,·,·,·
SMILES,NR2E3 ag-1,miR-122 sensor,FGF22 binding,NR2E3 ag-2,697 NFkB inh,Jurkat NFkB inh,697 NFkB conf
FC(F)(F)c1ccc(/C=N/n2c(COc3ccccc3)n[nH]c2=S)cc1,0,-12,0,-13,-3,-11,·
O=C(O)[C@@H]1[C@@H](CO)[C@@H]2Cn3c(ccc(/C=C/c4ccccc4)c3=O)[C@@H]2N1Cc1ccc2c(c1)OCO2,·,·,0,·,·,·,·
CC(/C=C1\SC(=S)N(CCCC(=O)Nc2ccc(C(=O)O)c(O)c2)C1=O)=C\c1ccccc1,1,·,·,·,·,·,·
CCOc1ccccc1CNC(=O)c1cc2oc3ccccc3c2n1C,2,2,·,-22,-359,-33,-163
CCCC#Cc1ccc([C@@H]2[C@@H](CO)N3CCCCN(CCC)C[C@@H]23)cc1,·,9[16.7 µM],1,·,·,·,·
COc1ccc2[nH]c3c(N4CC(C)OC(C)C4)ncnc3c2c1 (centres undefined),-4,·,·,·,30,6,·
CCOc1ccccc1NC(=O)NCc1ccccc1,1,7,0,-26,2,-2,·
Cc1ccc(/C=C2\SC(=S)N(CCC(=O)NNC(=O)c3cccc(O)c3)C2=O)cc1,-2,2,1,10,40*,6,12
COc1cccc(NC(=O)Nc2nc(SC)ns2)c1,0,1,0,-118,-132,-76,·
COc1ccccc1/C=C1\SC(=S)N(CCC(=O)Nc2cc(C)on2)C1=O,4,-1,0,-8,51*,1,38*
COCC#Cc1ccc2c(c1)O[C@@H](CN(C)C(=O)C1CCC1)[C@@H](C)CN([C@@H](C)CO)S2(=O)=O,·,-1[16.7 µM],0,·,·,·,·
OC[C@@H]1[C@@H](c2ccccc2)[C@@H](CNCC2CCC2)N1CC1CC1,·,42[16.7 µM],0,·,·,·,·
Cc1ccccc1N1CC(=O)Nc2c(oc3nc(-c4ccccc4)cc(C)c23)C1=O,1,·,0,-29,38*,-1,-3
C[C@H](CO)N1C[C@H](C)[C@@H](CN(C)Cc2ccncc2)Oc2ccc(NC(=O)Nc3ccc(F)cc3)cc2CC1=O,·,0[16.7 µM],0,·,·,·,·
CC(C)N(C(=O)COC(=O)c1ccc(Cl)s1)c1ccccc1,6,-12,0,13,9,-10,·
Nc1c(Br)cc2oc(-c3ccccc3)nc2c1Br,-1,11,·,-59,-126,-146,·
Cc1ccnc(Nc2nc(-c3ccccc3)cs2)c1,2,-8,0,-139,-264,-147,-239
CCOC(=O)C1CCN(C(=O)c2ccccc2NC(C)=O)CC1,2,13,·,-10,39*,11,8

# Compound activity (PubChem)
